Measured values from ChEMBL document CHEMBL1124641, “Synthesis and antiinflammatory and analgesic activity of 5-aroyl-6-(methylthio)-1,2-dihydro-3H-pyrrolo[1,2-a]pyrrole-1-ca rboxyl ic acids and 1-methyl-4-(methylthio)-5-aroylpyrrole-2-acetic acids” (J Med Chem, 1989).

Experiments:
[1] = system: Mus musculus; test: Analgesic activity was assessed from the ability to inhibit phenylquinone-induced writhing in mouse […]; format: functional
Summary of the method: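 Mouse phenylquinone-induced writhing screen. Potency is expressed relative to aspirin (aspirin = 1), with 95% confidence limits where given.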

[2] = system: Rattus norvegicus; test: Antiinflammatory activity assessed by inhibition of carrageenan-induced edema in rats […]; format: functional
[3] = Therapeutic ratio of MED GI erosion to that of ED30 of rat paw; format: ADME
Summary of the method: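 Ratio derived as the gastrointestinal erosion minimum effective dose divided by the ED30 from the carrageenan rat paw assay. The erosion dose (mg/kg per day) comes from a 7-day chronic dosing assay in rats.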

[4] = species on record: Rattus norvegicus; test: Chronic gastrointestinal erosive activity in rats; format: functional; details: read-out: MED
Summary of the method: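 Chronic 7-day gastrointestinal erosion assay in rats with daily dosing. The read-out is the minimum effective dose for erosion (mg/kg per day), with 15 rats where stated.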

Structure (SMILES)	ED50 [1]	ED30 [2]	selectivity ratio [3]	minimal effective dose [4]
CSc1cc2n(c1C(=O)c1ccc(Br)cc1)CCC2C(=O)O (stereo unspecified)	< 9 mg/kg	26 mg/kg	–	–
CSc1cc2n(c1C(=O)c1ccc(F)cc1)CCC2C(=O)O (stereo unspecified)	60 mg/kg	< 10 mg/kg	–	–
CCOc1ccc(C(=O)c2c(SC)cc(CC(=O)O)n2C)cc1	6 mg/kg	3.6 mg/kg	–	–
CSc1cc2n(c1C(=O)c1ccc(OC(C)C)cc1)CCC2C(=O)O (stereo unspecified)	1 mg/kg	< 1 mg/kg	–	–
COc1ccc(C(=O)c2c(SC)cc3n2CCC3C(=O)O)cc1 (stereo unspecified)	50 mg/kg	< 10 mg/kg	–	–
CS(=O)(=O)c1cc2n(c1C(=O)c1ccc(Br)cc1)CCC2C(=O)O (stereo unspecified)	–	< 1 mg/kg	–	–
CSc1cc(CC(=O)O)n(C)c1C(=O)c1ccc(F)cc1	37 mg/kg	0.5 mg/kg	–	–
CCc1ccc(C(=O)c2c(SC)cc3n2CCC3C(=O)O)cc1 (stereo unspecified)	70 mg/kg	16 mg/kg	–	–
CSc1cc2n(c1C(=O)c1ccc(C3CC3)cc1)CCC2C(=O)O (stereo unspecified)	25 mg/kg	13 mg/kg	–	–
CSc1ccc(C(=O)c2c(SC)cc3n2CCC3C(=O)O)cc1 (stereo unspecified)	50 mg/kg	10 mg/kg	–	–
CSc1cc(CC(=O)O)n(C)c1C(=O)c1ccc(Cl)cc1	56 mg/kg	1.5 mg/kg	–	–
CSc1cc2n(c1C(=O)c1ccc(C(F)(F)F)cc1)CCC2C(=O)O (stereo unspecified)	50 mg/kg	15 mg/kg	–	–
CSc1cc(CC(=O)O)n(C)c1C(=O)c1ccc(C2CC2)cc1	30 mg/kg	10 mg/kg	–	–
CCCc1ccc(C(=O)c2c(SC)cc3n2CCC3C(=O)O)cc1 (stereo unspecified)	7 mg/kg	2.5 mg/kg	–	–
CSc1cc2n(c1C(=O)c1ccc(C3CCCCC3)cc1)CCC2C(=O)O (stereo unspecified)	< 3 mg/kg	< 1 mg/kg	–	–
CCOc1ccc(C(=O)c2c(SC)cc3n2CCC3C(=O)O)cc1 (stereo unspecified)	< 13 mg/kg	4 mg/kg	–	–
CSc1cc2n(c1C(=O)c1ccc(C)cc1)CCC2C(=O)O (stereo unspecified)	–	–	4	19 mg/kg
CCCc1ccc(C(=O)c2c(SC)cc(CC(=O)O)n2C)cc1	5 mg/kg	0.2 mg/kg	–	–
CSc1cc(CC(=O)O)n(C)c1C(=O)c1ccc(C)cc1	–	–	> 4.5	> 45 mg/kg
C=Cc1ccc(C(=O)c2c(SC)cc3n2CCC3C(=O)O)cc1 (stereo unspecified)	38 mg/kg	16 mg/kg	–	–
CSc1cc(CC(=O)O)n(C)c1C(=O)c1ccccc1	> 11 mg/kg	1 mg/kg	–	–
CSc1cc2n(c1C(=O)c1ccc(Cl)cc1)CCC2C(=O)O (stereo unspecified)	–	–	3.5	1.5 mg/kg
CC(=O)Oc1ccccc1C(=O)O [ASPIRIN]	70 mg/kg	–	–	–
O=C(c1ccccc1)c1ccc2n1CCC2C(=O)O (stereo unspecified) [KETOROLAC]	–	–	18	5 mg/kg
COc1ccc2cc([C@H](C)C(=O)O)ccc2c1 [NAPROXEN]	–	–	22	30 mg/kg/day
CCCCC1C(=O)N(c2ccccc2)N(c2ccccc2)C1=O [PHENYLBUTAZONE]	–	15 mg/kg	–	–
Cc1cc(CC(=O)O)n(C)c1C(=O)c1ccc(Cl)cc1 [ZOMEPIRAC]	–	–	17	10 mg/kg
